Experimental data reported in ChEMBL document CHEMBL1139060, “4-[6-(2-Aminoethyl)naphthalen-2-yl]benzonitriles are potent histamine H3 receptor antagonists with high CNS penetration” (Bioorg Med Chem Lett, 2007).

Columns and labels:
Histamine H3 receptor [1] = target: Histamine H3 receptor (Homo sapiens, UniProt Q9Y5N1); assay: Displacement of [3H]N-alpha-methylhistamine from human cloned histamine H3 receptor expressed in C6 cells; format: cell-based
Method in brief: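 Radioligand displacement with [3H]N-α-methylhistamine on membranes from C6 cells carrying cloned human H3R. Ki derived from pKi.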

Histamine H3 receptor [2] = target: Histamine H3 receptor (Rattus norvegicus, UniProt Q9QYN8); assay: Displacement of [3H]N-alpha-methylhistamine from histamine H3 receptor in rat cortical membranes; format: cell membranes, Membrane
Sequence of Histamine H3 receptor (Rattus norvegicus, UniProt Q9QYN8) (Q9QYN8 whole entry): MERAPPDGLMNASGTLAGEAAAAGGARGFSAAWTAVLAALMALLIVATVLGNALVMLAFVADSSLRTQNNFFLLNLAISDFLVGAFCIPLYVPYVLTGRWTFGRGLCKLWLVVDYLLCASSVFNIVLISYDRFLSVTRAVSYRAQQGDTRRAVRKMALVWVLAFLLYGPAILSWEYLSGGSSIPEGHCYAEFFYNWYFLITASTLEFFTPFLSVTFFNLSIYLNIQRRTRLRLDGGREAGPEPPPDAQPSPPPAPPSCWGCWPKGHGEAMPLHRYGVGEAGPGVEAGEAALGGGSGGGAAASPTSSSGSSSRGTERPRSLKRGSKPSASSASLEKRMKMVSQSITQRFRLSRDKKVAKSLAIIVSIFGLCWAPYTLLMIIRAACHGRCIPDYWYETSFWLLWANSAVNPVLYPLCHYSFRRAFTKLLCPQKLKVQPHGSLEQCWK
Method in brief: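 Competitive binding on rat cerebral cortex membranes, displacing the radioligand [3H]N-α-methylhistamine. Ki obtained from pKi. At least 3 independent pKi determinations per compound.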

[3] = Oral bioavailability in rat at 1 mg/kg; format: ADME, organism-based; settings: in vivo
[4] = Half life in rat at 1 mg/kg, po; format: ADME, organism-based; parameters: dose 1 mg/kg, route oral; settings: in vivo
[5] = Ratio of drug level in brain to plasma in rat at 5 mg/kg, iv; format: ADME, organism-based; parameters: dose 5 mg/kg, route intravenous
Method in brief: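 Rats given 5 mg/kg intravenously; brain and plasma drug concentrations measured one hour after dosing and expressed as a brain-to-plasma ratio.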

[6] = AUC (0 to infinity) in rat at 1 mg/kg, po; format: ADME, organism-based; parameters: time infinity, dose 1 mg/kg, route oral; settings: plasma
[7] = Volume of distribution in rat at terminal phase at 1 mg/kg, iv; format: ADME, organism-based; parameters: dose 1 mg/kg, route intravenous; settings: in vivo, read-out: Vbeta
[8] = Half life in rat at 1 mg/kg, iv; format: ADME, organism-based; parameters: dose 1 mg/kg, route intravenous; settings: in vivo
[9] = Cmax in rat at 1 mg/kg, po; format: ADME, organism-based; parameters: dose 1 mg/kg, route oral; settings: in vivo
[10] = AUC (0 to infinity) in rat at 1 mg/kg, iv; format: ADME, organism-based; parameters: time infinity, dose 1 mg/kg, route intravenous; settings: plasma

Sequence of Histamine H3 receptor (Homo sapiens, UniProt Q9Y5N1) (Q9Y5N1 whole entry): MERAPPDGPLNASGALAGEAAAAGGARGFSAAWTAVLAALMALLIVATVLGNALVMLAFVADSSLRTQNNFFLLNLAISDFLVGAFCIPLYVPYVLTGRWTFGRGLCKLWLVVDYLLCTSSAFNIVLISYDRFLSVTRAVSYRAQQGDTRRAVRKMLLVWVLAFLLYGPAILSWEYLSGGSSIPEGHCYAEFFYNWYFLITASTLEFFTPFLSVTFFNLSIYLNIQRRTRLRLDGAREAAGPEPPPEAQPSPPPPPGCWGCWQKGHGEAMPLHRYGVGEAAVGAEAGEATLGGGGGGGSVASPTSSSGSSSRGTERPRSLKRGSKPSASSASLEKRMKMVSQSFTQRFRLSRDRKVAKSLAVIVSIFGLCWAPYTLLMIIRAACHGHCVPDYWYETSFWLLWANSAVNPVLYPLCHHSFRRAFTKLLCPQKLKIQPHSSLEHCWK

Which results are given for `C[C@H]1CCCN1CCc1ccc2cc(-c3ccc(C#N)cc3)ccc2c1`?
Ki (Histamine H3 receptor [1]): 0.12 nM; Ki (Histamine H3 receptor [2]): 3.47 nM

Which Ki (Histamine H3 receptor [1]) does the source give for `N#Cc1ccc(-c2ccc3cc(CCN4CCC[C@H]4CO)ccc3c2)cc1` here?
Its Ki is 0.44 nM.

What about the Ki (Histamine H3 receptor [2]) of the same compound?
Its Ki is 11 nM.

What does the source list for `CC(C)CC1CCCN1CCc1ccc2cc(-c3ccc(C#N)cc3)ccc2c1` (stereo unspecified)?
Ki (Histamine H3 receptor [1]): 273 nM; Ki (Histamine H3 receptor [2]): 465 nM

What does the source list for `CCN(CCc1ccc2cc(-c3ccc(C#N)cc3)ccc2c1)C(C)C`?
Ki (Histamine H3 receptor [1]): 4.62 nM; Ki (Histamine H3 receptor [2]): 30.3 nM

Which Ki (Histamine H3 receptor [1]) does the source give for `N#Cc1ccc(-c2ccc3cc(CCN4CC[C@@H](O)C4)ccc3c2)cc1` here?
The Ki was 1.56 nM.

What about the Ki (Histamine H3 receptor [2]) of the same compound?
Its Ki is 30.9 nM.

Which results are given for `N#Cc1ccc(-c2ccc3cc(CCN4CCC[C@@H]4CO)ccc3c2)cc1`?
Ki (Histamine H3 receptor [1]): 2.89 nM; Ki (Histamine H3 receptor [2]): 42.8 nM

For `CC[C@@H]1CCCN1CCc1ccc2cc(-c3ccc(C#N)cc3)ccc2c1`, which Ki (Histamine H3 receptor [1]) is on record?
The Ki was 8.61 nM.

What about the Ki (Histamine H3 receptor [2]) of the same compound?
The Ki was 33.7 nM.

Which Ki (Histamine H3 receptor [1]) does the source give for `CC1CCCN1CCc1ccc2cc(-c3ccc(C#N)cc3)ccc2c1` (stereo unspecified) here?
Its Ki is 0.18 nM.

And the Ki (Histamine H3 receptor [2])?
The Ki was 1.24 nM.

With `CCCN(C)CCc1ccc2cc(-c3ccc(C#N)cc3)ccc2c1` as the compound, how does the Ki (Histamine H3 receptor [1]) read?
Its Ki is 2.09 nM.

What about the Ki (Histamine H3 receptor [2]) of the same compound?
The Ki was 25.7 nM.

Which results are given for `CN(C)CCc1ccc2cc(-c3ccc(C#N)cc3)ccc2c1`?
Ki (Histamine H3 receptor [1]): 2.65 nM; Ki (Histamine H3 receptor [2]): 45.3 nM

For `CCN(CC)CCc1ccc2cc(-c3ccc(C#N)cc3)ccc2c1`, which Ki (Histamine H3 receptor [1]) is on record?
The Ki was 0.84 nM.

What about the Ki (Histamine H3 receptor [2]) of the same compound?
The Ki was 12.5 nM.

With `CN(CCO)CCc1ccc2cc(-c3ccc(C#N)cc3)ccc2c1` as the compound, how does the Ki (Histamine H3 receptor [1]) read?
Its Ki is 10.5 nM.

What about the Ki (Histamine H3 receptor [2]) of the same compound?
Its Ki is 457 nM.

With `CC(C)C1CCCN1CCc1ccc2cc(-c3ccc(C#N)cc3)ccc2c1` (stereo unspecified) as the compound, how does the Ki (Histamine H3 receptor [1]) read?
The Ki was 27.3 nM.

And the Ki (Histamine H3 receptor [2])?
The Ki was 233 nM.

What does the source list for `C[C@@H]1CCCN1CCCOc1ccc(-c2ccc(C#N)cc2)cc1`?
Ki (Histamine H3 receptor [1]): 0.22 nM; Ki (Histamine H3 receptor [2]): 1.96 nM

Which bioavailability [3] does the source give for `C[C@@H]1CCCN1CCc1ccc2cc(-c3ccc(C#N)cc3)ccc2c1` here?
Its bioavailability is 55%.

What about the half-life [4] of the same compound?
The half-life was 6.5 h.

What about the Ki (Histamine H3 receptor [1]) of the same compound?
The Ki was 0.24 nM.

And the Kp [5]?
The Kp was 72.

And the AUC(0-inf) [6]?
The AUC(0-inf) was 890 ng·h/mL.

What about the Vd [7] of the same compound?
Its Vd is 6 L/kg.

And the half-life [8]?
Its half-life is 6.9 h.

What about the Cmax [9] of the same compound?
The Cmax was 48 ng/mL.

And the Ki (Histamine H3 receptor [2])?
Its Ki is 2.48 nM.

What about the AUC(0-inf) [10] of the same compound?
The AUC(0-inf) was 1640 ng·h/mL.

Which Ki (Histamine H3 receptor [1]) does the source give for `CN(C)[C@@H]1CCN(CCc2ccc3cc(-c4ccc(C#N)cc4)ccc3c2)C1` here?
Its Ki is 20.1 nM.

What about the Ki (Histamine H3 receptor [2]) of the same compound?
The Ki was 100 nM.

What does the source list for `C[C@@H]1CCCN1CCc1cc2cc(-c3ccc(C#N)cc3)ccc2o1`?
half-life [4]: 5.2 h; AUC(0-inf) [6]: 349 ng·h/mL; Vd [7]: 12 L/kg; half-life [8]: 5.3 h; Cmax [9]: 29 ng/mL; AUC(0-inf) [10]: 673 ng·h/mL

With `N#Cc1ccc(-c2ccc3cc(CCN4CC=CC4)ccc3c2)cc1` as the compound, how does the Ki (Histamine H3 receptor [1]) read?
The Ki was 3.31 nM.

And the Ki (Histamine H3 receptor [2])?
Its Ki is 66.1 nM.

Which Ki (Histamine H3 receptor [1]) does the source give for `N#Cc1ccc(-c2ccc3cc(CCN4CCCC4)ccc3c2)cc1` here?
Its Ki is 0.49 nM.

And the Ki (Histamine H3 receptor [2])?
Its Ki is 6.42 nM.

Which Ki (Histamine H3 receptor [1]) does the source give for `C[C@@H]1CCCCN1CCc1ccc2cc(-c3ccc(C#N)cc3)ccc2c1` here?
Its Ki is 8.71 nM.

What about the Ki (Histamine H3 receptor [2]) of the same compound?
Its Ki is 141 nM.

For `CN(CCc1ccc2cc(-c3ccc(C#N)cc3)ccc2c1)C(C)(C)C`, which Ki (Histamine H3 receptor [1]) is on record?
Its Ki is 1.09 nM.

What about the Ki (Histamine H3 receptor [2]) of the same compound?
The Ki was 27.9 nM.

For `N#Cc1ccc(-c2ccc3cc(CCN4CCC[C@H]4CF)ccc3c2)cc1`, which Ki (Histamine H3 receptor [1]) is on record?
Its Ki is 0.81 nM.

What about the Ki (Histamine H3 receptor [2]) of the same compound?
Its Ki is 9.77 nM.
